The list is not random: actives were taken first. Their share in the collection is about 1.5%.
EBI2 block – blocks human EBI2 receptor beta-arrestin signaling; P32249; EBI2 beta-arrestin recruitment, luminescence, 7a,25-OHC stimulated; inhibition, % at 5 µM; hit rate 0.81% among 360,000; AID 651636; in the data active = inhibition above about 38%;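 also: enzyme fragment complementation signal reports receptor beta-arrestin coupling in cells; 0% = agonist plus DMSO wells and 100% = wells without agonist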
CCR6 antag – blocks CCL20-driven beta-arrestin recruitment at human CCR6; P51684; CHO-K1 CCR6 PathHunter beta-arrestin, luminescence, CCL20-stimulated; inhibition, % at 20 µM; hit rate 0.49% among 340,000; AID 493098;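 active = compounds whose inhibition of the agonist-driven luminescence signal at 20 µM reaches about 50%, limit read from the data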;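 also: cells stimulated with CCL20 at 14 nM final; plate controls were DMSO with CCL20 for no effect and DMSO without agonist for full effect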
Target sequence (P51684 whole entry, looked up): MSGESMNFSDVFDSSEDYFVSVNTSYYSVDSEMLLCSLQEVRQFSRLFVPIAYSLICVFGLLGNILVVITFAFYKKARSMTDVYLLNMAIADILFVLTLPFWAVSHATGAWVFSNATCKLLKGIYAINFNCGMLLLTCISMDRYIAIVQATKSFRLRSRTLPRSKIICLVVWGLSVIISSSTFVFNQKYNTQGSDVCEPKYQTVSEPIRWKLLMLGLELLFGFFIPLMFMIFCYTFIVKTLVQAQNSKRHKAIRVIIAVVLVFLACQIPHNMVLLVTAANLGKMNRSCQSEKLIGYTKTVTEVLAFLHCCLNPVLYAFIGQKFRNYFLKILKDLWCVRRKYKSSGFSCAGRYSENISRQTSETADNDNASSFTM
APJ antagonist – blocks the human apelin receptor APJ | CHO-K1 APJ beta-arrestin complementation, luminescence | AID 2521 | inhibition, % at 20 µM | hit rate 0.32% among 330,000 | P35414;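 active = inhibition above about 40% at 20 µM, limit read from the data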;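 also: cells challenged with 10 nM apelin-13 agonist together with compound; plate controls were apelin-13 plus DMSO wells for no effect and DMSO wells lacking apelin-13 for full effect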
CXCR6 inh – blocks human CXCR6 beta-arrestin recruitment. AID 602244. CHO-K1 PathHunter CXCR6 beta-arrestin, luminescence. hit rate 0.36% among 360,000. O00574. inhibition, % at 20 µM; in the data active = inhibition above about 34%, passing the limit was not always enough;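 also: antagonist mode with CXCL16 agonist at 10 nM final; 0% = 10 nM CXCL16 with DMSO and 100% = unstimulated wells without agonist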
APJ ag – APJ receptor agonism; P35414; hit rate 0.11% among 330,000; AID 2520; CHO-K1 APJ PathHunter beta-arrestin, luminescence; 0% DMSO wells, 100% apelin; activation, % at 20 µM;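 active = activation more than six SD over the plate average, tested at 20 µM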;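 also: 0% = DMSO alone and 100% = apelin-13 at 10 nM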
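Test system: CHO-K1 APJ beta-arrestin complementation cell line | Compound: Single test compound dose, 20 µM final, 1% DMSO | Incubation: Compound 90 min 25 °C, reagent 1 h | Measured by: beta-gal luminescence | Read-out basis: APJ–arrestin association signal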
EBI2 antag conf – confirmation of human EBI2 receptor antagonists | shares compounds with EBI2 block | EBI2 beta-arrestin luminescence, 7a,25-OHC antagonism | inhibition, % at 5 µM | hit rate 29% among 2,400;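 active = inhibition of at least 50%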
EBI2 agonist – activates EBI2, counter-screen for EBI2 antagonists. EBI2-expressing cells, agonist mode, luminescence, 60 min; 0% vehicle, 100% 7α,25-dihydroxycholesterol control. activation, % at 5 µM. shares compounds with EBI2 block. 2,400 tested, under 10 active;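 active = activation of at least 50%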
bGal cs – counter-screen for EBI2 antagonists: E. coli beta-galactosidase inhibition | purified beta-galactosidase, luminescent Galacton Star, 15 min | inhibition, % at 5 µM | shares compounds with EBI2 block | AID 652176 | hit rate 1% among 2,400;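 active = replicate-average signal at least 3 plate SD below neutral wells, shown as high inhibition, flagging enzyme-inhibiting false positives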;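 also: 0% = DMSO wells with enzyme and 100% = wells lacking enzyme; higher means stronger loss of beta-gal luminescence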
The depositor's hits bear a star.

Screening COc1ccc(OCC(=O)N2CCN(C(=O)c3ccc([N+](=O)[O-])cc3)CC2)cc1 returned EBI2 block 88.4*, CCR6 antag -7.1, APJ antagonist 6.1, CXCR6 inh -7.2, APJ ag -0.1, EBI2 antag conf 59.6*, EBI2 agonist 0.8 and bGal cs 9.3.
For Cc1cc(Cl)ccc1OCCCC(=O)N1CCN(S(=O)(=O)c2ccccc2)CC1 the results were EBI2 block 62.6*, CCR6 antag 10.4, APJ antagonist 0.0, CXCR6 inh -2.6, APJ ag -3.1, EBI2 antag conf 35.8, EBI2 agonist -1.2 and bGal cs 5.1.
For COc1ccccc1N1CCN(C(=O)COc2ccc(Cl)cc2)CC1 the results were EBI2 block 81.3*, CCR6 antag -0.3, APJ antagonist 16.8, CXCR6 inh -0.7, APJ ag 6.9, EBI2 antag conf 51.8*, EBI2 agonist 0.6 and bGal cs 3.7.
For CCOc1ccc(N2C(=O)CC(NC3CCN(C(=O)c4cccs4)CC3)C2=O)cc1 (configuration not stated) the results were EBI2 block 6.8, CCR6 antag 9.4, APJ antagonist 18.2, CXCR6 inh -5.2 and APJ ag 2.4.
COc1cc(/C=C(/NC(C)=O)C(=O)O)cc(Cl)c1OCc1ccc(Br)cc1 was read as EBI2 block -3.1, CCR6 antag 1.3, APJ antagonist -3.8, CXCR6 inh 4.9 and APJ ag -0.1.
Cc1ccc(S(=O)(=O)Nc2ccccc2-c2ccccc2NS(=O)(=O)c2ccc(C)cc2)cc1 was read as EBI2 block 4.1, CCR6 antag -18.3, APJ antagonist -1.7, CXCR6 inh -13.3 and APJ ag -0.2.
For O=C1N[C@@H](Cc2ccccc2)COC(=O)[C@H](Cc2ccc(F)cc2)CC/C=C/C[C@@H]1CC(=O)N(CCO)Cc1ccccc1 the results were EBI2 block 40.8, CCR6 antag 22.9, APJ antagonist 18.2, CXCR6 inh 38.2 and APJ ag -3.9.
For COC(=O)c1cc(=O)n(Cc2cccs2)c(=Nc2ccc(F)cc2)s1 the results were EBI2 block 29.6, CCR6 antag 30.0, APJ antagonist 19.4, CXCR6 inh 9.9 and APJ ag -0.1.
`CC(=O)c1nn(-c2cccc(C)c2)cc1C(=O)c1cccc(Br)c1` gave EBI2 block 0.2, CCR6 antag -4.0, APJ antagonist 19.6, CXCR6 inh -0.3 and APJ ag 7.1.
`CCOC(=O)C1=C(O)/C(=C/c2cc(OC)c(O)c(OC)c2)SC1=Nc1ccc(OC)cc1` gave EBI2 block 49.3*, CCR6 antag 21.4, CXCR6 inh 13.1, EBI2 antag conf 48.7, EBI2 agonist 2.2 and bGal cs 13.6.
`O=C(Nc1cnn(C23CC4CC(CC(C4)C2)C3)c1)c1cc(-c2ccccc2)on1` gave EBI2 block 63.4*, CCR6 antag 18.7, APJ antagonist -29.8, CXCR6 inh 2.3, APJ ag 0.1, EBI2 antag conf 36.7, EBI2 agonist 0.8 and bGal cs 5.2.
COc1ccccc1NC(=O)c1ccc(CSc2ncccn2)cc1 was read as APJ antagonist 5.9 and APJ ag -3.0.
For Cc1cccc(OCC(=O)N2CCN(c3nnc(-c4ccccc4)c4ccccc34)CC2)c1 the results were EBI2 block 55.2*, CCR6 antag 9.8, APJ antagonist 4.3, CXCR6 inh 14.2, APJ ag -2.4, EBI2 antag conf 28.9, EBI2 agonist 2.5 and bGal cs 2.8.
For COc1ccc(CCC(=O)NCCc2ccc(Cl)cc2)cc1 the results were EBI2 block 43.0*, CCR6 antag 10.2, APJ antagonist 8.5, CXCR6 inh 1.7, APJ ag -5.7, EBI2 antag conf 27.2, EBI2 agonist 0.7 and bGal cs 2.2.
Screening COc1ccc(NC(=O)c2ccc(CN3CCN(c4ccccc4)CC3)cc2)cc1 returned EBI2 block 60.6*, CCR6 antag -12.4, APJ antagonist 8.5, CXCR6 inh 5.1, APJ ag -1.2, EBI2 antag conf 22.7, EBI2 agonist 1.5 and bGal cs 8.3.
For CN(CCc1ccccn1)C(=O)CCC1CCCN(C(=O)c2c3c(nn2C)CCCC3)C1 (configuration not stated) the results were EBI2 block 5.6, CCR6 antag 6.6, APJ antagonist -0.2, CXCR6 inh -3.5 and APJ ag 1.4.
For C=CCN1C=C2C(=O)C(C)(OC(=O)c3ccco3)C(=O)C(C=C)=C2C=C1C1CC1 (configuration not stated) the results were APJ antagonist -88.7 and APJ ag 17.0.
Screening O=C(/C=C/c1ccc([N+](=O)[O-])cc1)N1CCN(c2ccccc2F)CC1 returned EBI2 block 67.6*, CCR6 antag -10.3, APJ antagonist 7.9, CXCR6 inh 5.2, APJ ag 1.9, EBI2 antag conf 23.8, EBI2 agonist 1.9 and bGal cs 6.6.
For CCc1ccc(NC(=O)N2CCC(c3ccccc3)C2)cc1 (configuration not stated) the results were EBI2 block 82.5*, CCR6 antag 16.7, APJ antagonist -1.5, CXCR6 inh -0.4, APJ ag -6.1, EBI2 antag conf 63.0*, EBI2 agonist -0.1 and bGal cs 5.8.
`COc1ccc(NC(=O)c2ccc(OC(=S)N(C)c3ccc(OC)cc3)cc2)cc1` gave EBI2 block 85.7*, CCR6 antag 5.9, APJ antagonist -11.3, CXCR6 inh -4.6, APJ ag 5.8, EBI2 antag conf 74.0*, EBI2 agonist -1.7 and bGal cs -8.8.
Screening COCCNc1nc(-c2ccc(OC)cc2C)c2sc(-c3ccccc3)cc2n1 returned EBI2 block 41.8*, CXCR6 inh 5.5, EBI2 antag conf 18.8, EBI2 agonist -0.9 and bGal cs -13.2.
Screening CC(C)CN(C(=O)c1ccc(S(=O)(=O)N2CCCC2)cc1)C1CCS(=O)(=O)C1 (configuration not stated) returned EBI2 block 0.1, CCR6 antag 8.9, APJ antagonist 11.3, CXCR6 inh 1.6 and APJ ag -2.8.
For COc1cc(C(=O)NNC(=O)c2cc(C)[nH]n2)cc(OC)c1OC the results were EBI2 block -6.1, CCR6 antag 5.3, APJ antagonist 1.7, CXCR6 inh -5.8 and APJ ag -1.3.
O=C(c1ccccc1)N1CCN(C(=O)c2cc3ccccc3o2)CC1 was read as EBI2 block 70.2*, CCR6 antag 4.0, APJ antagonist -0.5, CXCR6 inh 0.1, APJ ag -5.4, EBI2 antag conf 55.3*, EBI2 agonist 1.5 and bGal cs 8.7.

From PubChem BioAssay
